Measured values from different studies.
EGFR del747-752/P753S: Epidermal growth factor receptor (EGFR, Homo sapiens, UniProt P00533, del747-752/P753S)
EGFR G719C: Epidermal growth factor receptor (EGFR, Homo sapiens, UniProt P00533, G719C)
EGFR del747-750/T751S: Epidermal growth factor receptor (EGFR, Homo sapiens, UniProt P00533, del747-750/T751S)
EGFR: Epidermal growth factor receptor (EGFR, Homo sapiens, UniProt P00533)
EGFR L858R/T790M: Epidermal growth factor receptor (EGFR, Homo sapiens, UniProt P00533, L858R/T790M)
EGFR A750P/del747-749: Epidermal growth factor receptor (EGFR, Homo sapiens, UniProt P00533, A750P/del747-749)
EGFR T790M: Epidermal growth factor receptor (EGFR, Homo sapiens, UniProt P00533, T790M)
EGFR del746-750: Epidermal growth factor receptor (EGFR, Homo sapiens, UniProt P00533, del746-750)
EGFR L861Q: Epidermal growth factor receptor (EGFR, Homo sapiens, UniProt P00533, L861Q)
EGFR L858R: Epidermal growth factor receptor (EGFR, Homo sapiens, UniProt P00533, L858R)

| Structure (SMILES) | target | read-out | method | tested at | remaining binding [%] |
| --- | --- | --- | --- | --- | --- |
| O=C(Nc1c[nH]nc1C(=O)NC1CCNCC1)c1cc(F)cc(F)c1 | EGFR del747-752/P753S | binding | competition with immobilised ligand | 1 µM | 100 |
| CN1CCN(c2ccc(Nc3nccc(-c4ccccc4)n3)cc2C(F)(F)F)CC1 | EGFR G719C | binding | – | 10 µM | 64 |
| O=C(NC1CCC1)c1ccc2nc(-c3cccc(NS(=O)(=O)NCCN4CCCCC4)c3)cn2c1 | EGFR del747-752/P753S | cell-free assay | competition with immobilised ligand | 10 µM | 100 |
| CC(=O)N1CCC(c2ccc(C(=O)NC(=N)N)cc2C(F)(F)F)CC1 | EGFR del747-750/T751S | cell-free assay | competition with immobilised ligand | 1 µM | 100 |
| Cc1ccc(NC(=O)c2ccc(CN3CCN(C)CC3)cc2)cc1Nc1nccc(-c2cccnc2)n1 | EGFR | cell-free assay | competition with immobilised ligand | 0.1 µM | 100 |
| CCN1CCN(Cc2ccc(C(=O)Nc3ccc(C)c(Oc4ccc5c(c4)CC(=O)N5)c3)cc2C(F)(F)F)CC1 | EGFR L858R/T790M | binding | competition with immobilised ligand | 1 µM | 90 |
| CNC(=O)[C@@H]1CC[C@@H](n2c(-c3ccc4cnccc4c3)nc3ccc(C(=O)NCc4cccc(C(N)=O)c4)cc32)C1 | EGFR A750P/del747-749 | binding | competition with immobilised ligand | 1 µM | 100 |
| CN(C)c1nccc(-c2cnc3ncccn23)n1 | EGFR T790M | binding | – | 1 µM | 58 |
| O=C(c1ccc(Nc2ncc(Cl)c(-c3cc4ccccc4s3)n2)cc1)N1CCC(N2CCCC2)CC1 | EGFR A750P/del747-749 | binding | competition with immobilised ligand | 1 µM | 86 |
| CN(C)c1nccc(-c2cnn3ncccc23)n1 | EGFR T790M | binding | – | 1 µM | 100 |
| c1ccc(N2CCN(Cc3nc4ccccc4[nH]3)CC2)nc1 | EGFR T790M | cell-free assay | competition with immobilised ligand | 1 µM | 99 |
| O=C(NCCCN1CCOCC1)c1ccc(Nc2ncc(Cl)c(-c3ccc(Cl)s3)n2)cc1 | EGFR T790M | binding | competition with immobilised ligand | 1 µM | 83 |
| c1cncc(-c2cccc(Nc3nccc(NC4CCCCC4)n3)c2)c1 | EGFR del746-750 | binding | competition with immobilised ligand | 10 µM | 38 |
| CN([C@@H]1CCc2c(CC(=O)O)c3ccccc3n2C1)S(=O)(=O)c1ccc(F)cc1 | EGFR A750P/del747-749 | cell-free assay | competition with immobilised ligand | 1 µM | 100 |
| CN1CCN(c2ccc(Nc3nccc(-c4cccc([N+](=O)[O-])c4)n3)cc2C(F)(F)F)CC1 | EGFR T790M | binding | – | 10 µM | 45 |
| COc1cnc(Nc2cccc(S(N)(=O)=O)c2)nc1N1CCN(c2ccccc2)C(=O)C1 | EGFR del747-752/P753S | binding | competition with immobilised ligand | 1 µM | 75 |
| NS(=O)(=O)c1cc(NC(=O)C2(c3ccccc3Cl)CC2)ccc1Oc1cccc(Cl)c1 | EGFR del747-752/P753S | cell-free assay | competition with immobilised ligand | 1 µM | 57 |
| COc1ncc2cc3ccccc3nc2c1C#N | EGFR del746-750 | cell-free assay | competition with immobilised ligand | 5 µM | 87 |

| Structure (SMILES) | target | read-out | method | tested at | remaining binding [%] |
| --- | --- | --- | --- | --- | --- |
| Nc1ncc2c(n1)-c1c([nH]c3ccc(C#CC4CC4)cc13)CCCC2 | EGFR del747-752/P753S | binding | competition with immobilised ligand | 1 µM | 56 |
| O=C(c1ccc(Nc2nccc(-c3cc4ccccc4s3)n2)cc1)N1CCC(N2CCCC2)CC1 | EGFR L861Q | binding | competition with immobilised ligand | 1 µM | 89 |
| CN(CCCC(F)(F)F)c1nccc(-c2cnn3ncccc23)n1 | EGFR L858R/T790M | binding | – | 1 µM | 100 |
| O=C1CCc2cc(Nc3cc(OC4CCOCC4)c([N+](=O)[O-])cc3Cl)ccc2N1 | EGFR L861Q | cell-free assay | competition with immobilised ligand | 1 µM | 100 |
| FC(F)(F)Oc1cccc(-c2cnc3ccc(-c4ccncc4)nn23)c1 | EGFR | cell-free assay | competition with immobilised ligand | 5 µM | 79 |
| COc1cnc(Nc2cccc(S(N)(=O)=O)c2)nc1N1CCN(c2ccccc2)CC1 | EGFR L858R/T790M | binding | competition with immobilised ligand | 1 µM | 87 |
| CC1CCCN1c1nccc(-c2cnn3ncccc23)n1 (centres unmarked) | EGFR del746-750 | binding | – | 1 µM | 75 |
| CS(=O)(=O)NCC[C@H](NC(=O)c1cncc2c1cnn2-c1ccc(F)cc1)c1ccnc(S(C)(=O)=O)c1 | EGFR L858R | cell-free assay | competition with immobilised ligand | 1 µM | 83 |
| O=C(NCCCN1CCOCC1)c1ccc(Nc2nccc(-c3cc4ccccc4s3)n2)cc1 | EGFR del747-752/P753S | binding | competition with immobilised ligand | 1 µM | 92 |
| CN(c1nccc(-c2cnn3ncccc23)n1)C1CC1 | EGFR L858R/T790M | binding | – | 1 µM | 100 |
| Cc1cnc(Nc2ccc(C(=O)N3CCC(N4CCCC4)CC3)cc2)nc1-c1cc2ccccc2s1 | EGFR T790M | binding | competition with immobilised ligand | 1 µM | 56 |
| CN(c1ccnc(CNc2nc(Nc3ccc4c(c3)CC(=O)N4)ncc2C(F)(F)F)n1)S(C)(=O)=O | EGFR del747-750/T751S | cell-free assay | competition with immobilised ligand | 1 µM | 83 |
| C[C@H]1CCN(c2nccc(-c3cnn4ncccc34)n2)C1 | Epidermal growth factor receptor (EGFR, Homo sapiens, UniProt P00533, G719S) | binding | – | 1 µM | 75 |
| O=C(NCC1CCOCC1)c1n[nH]cc1NC(=O)c1c(F)cccc1F | EGFR G719C | binding | competition with immobilised ligand | 1 µM | 100 |
| N[C@H]1CCN(c2nccc(-c3cnn4ncccc34)n2)C1 | EGFR L858R | binding | – | 1 µM | 100 |
| CCOC(=O)c1cc2cc(-c3cc(C(=O)NCc4ccc(C(=O)O)cc4)nn3C)ccc2[nH]1 | EGFR T790M | cell-free assay | competition with immobilised ligand | 0.1 µM | 89 |
| O=C(c1ccc(Nc2ncc(Cl)c(-c3ccc(Cl)s3)n2)cc1)N1CCC(N2CCCC2)CC1 | EGFR L858R/T790M | binding | competition with immobilised ligand | 1 µM | 49 |
